According to ChEMBL document CHEMBL1148287, “Design of potent, selective, and orally bioavailable inhibitors of cysteine protease cathepsin k” (J Med Chem, 2004):
pIC50: −log10 of the molar value. Values belong to the compound of their own block, whether it stands above or below them.

What was measured:
[1] = Half-life in rat; type: ADME, organism-based; settings: in vivo
How it was run: (§1)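 Rats were dosed iv into the femoral vein at 5 mg/kg or orally at 10 mg/kg, from a solution in 15% solutol/citrate buffer/0.1% ascorbic acid, pH 3.5. Blood was drawn from a jugular cannula before dosing and at 0.03–24 h, then clotted to serum. Samples were acetonitrile-precipitated with internal standard and analysed by LC-MS/MS (MRM). Parameters came from noncompartmental analysis.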

[2] = Peak plasma concentration in rat; type: ADME, organism-based; how it was run: as §1
Cathepsin K [3] = molecular target: T1, Cathepsin K (Homo sapiens, UniProt P43235); assay: Concentration required to inhibit 50% of cysteine protease cathepsin K of human
T1 sequence (P43235 whole entry): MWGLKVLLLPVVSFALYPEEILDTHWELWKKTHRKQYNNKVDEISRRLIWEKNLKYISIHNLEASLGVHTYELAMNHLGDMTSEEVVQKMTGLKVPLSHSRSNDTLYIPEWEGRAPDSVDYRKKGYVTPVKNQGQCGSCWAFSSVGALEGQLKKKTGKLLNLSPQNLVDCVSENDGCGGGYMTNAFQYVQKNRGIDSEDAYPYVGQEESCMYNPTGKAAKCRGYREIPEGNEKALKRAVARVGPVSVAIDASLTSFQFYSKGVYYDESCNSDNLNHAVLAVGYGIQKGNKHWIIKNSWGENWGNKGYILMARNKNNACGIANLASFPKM
How it was run: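 Reactions were started by adding inhibitor plus substrate to enzyme. AMC fluorescence (ex 360/em 440) progress curves were followed over 2.3 h at varied inhibitor concentrations. IC50 was fitted as rate = Vmax/(1+[I]/IC50).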

[4] = Maximum time required to achieve Cmax was determined in rat; type: ADME, organism-based; settings: in vivo; how it was run: as §1
[5] = Percent instability was measured by Rat S9 liver […] metabolism assay, in vitro; type: ADME, Liver S9 fraction; settings: read-out: Activity
How it was run: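 Rat S9 liver metabolism, read as % metabolized after 1 h incubation at 37 °C, run in duplicate.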

[6] = Bioavailability in rat; type: ADME, organism-based; settings: in vivo; how it was run: as §1
[7] = Area Under plasma concentration time curve in rat upon peroral administration; type: ADME, organism-based; settings: po; how it was run: as §1
[8] = Compound was tested for its cell permeability in the Madin-Darby canine kidney cell monolayer transport assay; type: ADME, Canis lupus familiaris; settings: dog, MDCK; read-out: Activity
Cathepsin K [9] = molecular target: T2, Cathepsin K (Rattus norvegicus, UniProt O35186); assay: Inhibition of cysteine protease cathepsin K of rat
T2 sequence (O35186 whole entry): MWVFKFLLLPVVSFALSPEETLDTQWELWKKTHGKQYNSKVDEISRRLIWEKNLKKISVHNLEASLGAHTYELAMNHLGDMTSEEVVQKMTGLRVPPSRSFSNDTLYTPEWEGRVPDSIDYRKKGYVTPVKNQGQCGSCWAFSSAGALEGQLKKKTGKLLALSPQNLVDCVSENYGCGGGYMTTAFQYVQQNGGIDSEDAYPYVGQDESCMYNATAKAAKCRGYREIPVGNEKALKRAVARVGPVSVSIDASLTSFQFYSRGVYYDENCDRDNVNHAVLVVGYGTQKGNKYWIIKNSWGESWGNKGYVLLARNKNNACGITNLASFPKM

[10] = molecular target: Cathepsin (H and K) (Homo sapiens) (UniProt P09668+P43235); assay: Selectivity for Cathepsins H and K, ratio of IC50; type: protein assay
How it was run: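 Human liver cathepsin H was run with L-Arg-β-naphthalamide at 50 μM final (Km 195 μM), read at ex 340/em 420. Human cathepsin K used Cbz-Phe-Arg-AMC at 10 μM, read at ex 360/em 440. Both were at pH 5.5 with DTT/NaCl and 10% DMSO at 30 °C, with 2.3 h progress curves. IC50s were fitted from rate vs [I] and ratioed.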

[11] = Selectivity as ratio between IC50 against Cathepsin L and IC50 against Cathepsin K
How it was run: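 Both assays used pH 5.5 acetate/DTT/NaCl, 10% DMSO, 30 °C and AMC fluorescence progress curves over 2.3 h. IC50s were fitted from rate vs [I] and taken as a ratio.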

[12] = Selectivity ratio between IC50 against Cathepsin S and IC50 against Cathepsin K
How it was run: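 Recombinant human cathepsin S was run with Cbz-Val-Val-Arg-AMC at 10 μM final (Km >100 μM); human cathepsin K used Cbz-Phe-Arg-AMC at 10 μM. Both were in pH 5.5 sodium acetate with 10 mM DTT, 120 mM NaCl and 10% DMSO at 30 °C, with AMC fluorescence progress curves over 2.3 h. The ratio was taken from the fitted IC50s.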

Homo sapiens = species on record: Homo sapiens; assay: Selectivity as ratio between IC50 against Cathepsin V and IC50 against Cathepsin K
How it was run: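 Conditions were pH 5.5 acetate buffer with 10 mM DTT, 120 mM NaCl and 10% DMSO at 30 °C, with fluorescence progress curves over 2.3 h. The IC50 fits gave the ratio.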

[13] = Selectivity as ratio between IC50 against Cathepsin B and IC50 against Cathepsin K
How it was run: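 Human liver cathepsin B and recombinant human cathepsin K were each run with Cbz-Phe-Arg-AMC at 10 μM final (Km 400 and 70 μM). Both used pH 5.5 acetate/DTT/NaCl buffer, 10% DMSO, 30 °C and a 2.3 h fluorescence progress-curve read (ex 360/em 440). IC50s were fitted from rate vs [I], and the ratio of the two IC50s was taken.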

Cathepsin (H and K) (Homo sapiens), sequence (P09668 whole entry, looked up, one chain of several): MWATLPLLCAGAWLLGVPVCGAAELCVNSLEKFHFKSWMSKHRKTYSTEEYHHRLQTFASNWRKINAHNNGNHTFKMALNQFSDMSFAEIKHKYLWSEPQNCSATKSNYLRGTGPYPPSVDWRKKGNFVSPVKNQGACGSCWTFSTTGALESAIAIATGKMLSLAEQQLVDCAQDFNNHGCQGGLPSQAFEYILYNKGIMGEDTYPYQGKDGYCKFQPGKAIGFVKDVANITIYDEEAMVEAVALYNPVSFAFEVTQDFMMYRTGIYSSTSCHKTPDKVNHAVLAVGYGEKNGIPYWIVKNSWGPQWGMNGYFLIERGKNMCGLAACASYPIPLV

SMILES: CCCC[C@H](NC(=O)OC(C(C)C)C(C)C)C(=O)C(=O)Nc1cc(-c2ccccc2)[nH]n1
- Ratio [10]: 18
- Ratio [11]: 25
- Ratio [12]: 7
- Ratio (Homo sapiens): 20
- Ratio [13]: 520

SMILES: CCCC[C@H](NC(=O)OC(C(C)C)C(C)C)C(=O)C(=O)N[C@H](C)c1ccccc1
- pIC50 (Cathepsin K [3]): 8.60

SMILES: CCCC[C@H](NC(=O)OC(C(C)C)C(C)C)C(=O)C(=O)Nc1ccn(C)n1
- pIC50 (Cathepsin K [9]): 7.96
- pIC50 (Cathepsin K [3]): 9.39

SMILES: CCCC[C@H](NC(=O)OC(C(C)C)C(C)C)C(=O)C(=O)Nc1ccc2ccccc2n1
- pIC50 (Cathepsin K [3]): 6.60

SMILES: CCCC[C@H](NC(=O)OC(C(C)C)C(C)C)C(=O)C(=O)Nc1ccccn1
- half-life [1]: 2.17 h
- Cmax [2]: 1.4 µg/mL
- pIC50 (Cathepsin K [3]): 7.49
- Tmax [4]: 0.25 h
- metabolised [5]: 63%
- bioavailability [6]: 58%
- AUC [7]: 2.7 µg·h/mL
- Papp [8]: 210 nm/s

SMILES: CCCC[C@H](NC(=O)OC(C(C)C)C(C)C)C(=O)C(=O)Nc1cccnc1
- pIC50 (Cathepsin K [3]): 7.02

SMILES: CC(C)C(OC(=O)NCC(=O)C(=O)NCc1cccs1)C(C)C
- pIC50 (Cathepsin K [3]): 4.92

SMILES: CCCC[C@H](NC(=O)OC(C(C)C)C(C)C)C(=O)C(=O)Nc1ccnn1CC
- pIC50 (Cathepsin K [9]): 5.82
- pIC50 (Cathepsin K [3]): 7.59

SMILES: CCCC[C@H](NC(=O)OC(C(C)C)C(C)C)C(=O)C(=O)Nc1cc(-c2ccccc2)n[nH]1
- pIC50 (Cathepsin K [9]): 7.92
- pIC50 (Cathepsin K [3]): 9.19

SMILES: CCCC[C@H](NC(=O)OC(C(C)C)C(C)C)C(=O)C(=O)Nc1ccnn1C1CCCCC1
- pIC50 (Cathepsin K [9]): 5.92
- pIC50 (Cathepsin K [3]): 7.66

Next, values leading:

- half-life [1]: 2.17 h
- Cmax [2]: 0.17 µg/mL
- pIC50 (Cathepsin K [3]): 7.40
- Tmax [4]: 0.167 h
- metabolised [5]: 98%
- bioavailability [6]: 18%
- AUC [7]: 0.75 µg·h/mL
- Papp [8]: 230 nm/s
SMILES: CCCC[C@H](NC(=O)OC(C(C)C)C(C)C)C(=O)C(=O)Nc1nccs1

- pIC50 (Cathepsin K [9]): 5.77
- half-life [1]: 4 h
- Cmax [2]: 0.97 µg/mL
- pIC50 (Cathepsin K [3]): 7.49
- Ratio [10]: > 400
- Tmax [4]: 0.633 h
- Ratio [11]: 250
- metabolised [5]: 99%
- Ratio [12]: 91
- bioavailability [6]: 28%
- Ratio (Homo sapiens): 50
- Ratio [13]: > 400
- AUC [7]: 1.8 µg·h/mL
- Papp [8]: 490 nm/s
SMILES: CCCC[C@H](NC(=O)OC(C(C)C)C(C)C)C(=O)C(=O)Nc1ccnn1C

- pIC50 (Cathepsin K [9]): 5.57
- pIC50 (Cathepsin K [3]): 7.41
- Ratio [10]: > 320
- Ratio [11]: 260
- Ratio [12]: 59
- Ratio (Homo sapiens): 120
- Ratio [13]: > 320
SMILES: CCCC[C@H](NC(=O)OC(C(C)C)C(C)C)C(=O)C(=O)Nc1ccnn1CC(C)C

- pIC50 (Cathepsin K [9]): 5.96
- pIC50 (Cathepsin K [3]): 7.70
SMILES: CCCC[C@H](NC(=O)OC(C(C)C)C(C)C)C(=O)C(=O)Nc1ccnn1C1CCCC1

- pIC50 (Cathepsin K [9]): 6.10
- pIC50 (Cathepsin K [3]): 7.82
SMILES: CCCC[C@H](NC(=O)OC(C(C)C)C(C)C)C(=O)C(=O)Nc1ccnn1-c1ccccc1

- pIC50 (Cathepsin K [3]): 9.15
SMILES: CCCC[C@H](NC(=O)OC(C(C)C)C(C)C)C(=O)C(=O)Nc1cc(C)n[nH]1

- pIC50 (Cathepsin K [3]): 7.85
SMILES: CC(C)C(OC(=O)N[C@@H](CC1CCCCC1)C(=O)C(=O)NCc1cccs1)C(C)C

- pIC50 (Cathepsin K [3]): 7.28
SMILES: CCCC[C@H](NC(=O)OC(C(C)C)C(C)C)C(=O)C(=O)Nc1cnccn1

- pIC50 (Cathepsin K [3]): 8.29
SMILES: CCCC[C@H](NC(=O)OC(C(C)C)C(C)C)C(=O)C(=O)Nc1ccon1

- pIC50 (Cathepsin K [9]): 5.92
- pIC50 (Cathepsin K [3]): 7.21
- Ratio [11]: 40
- Ratio [12]: 8.3
- Ratio (Homo sapiens): 19
- Ratio [13]: > 200
SMILES: CCCC[C@H](NC(=O)OC(C(C)C)C(C)C)C(=O)C(=O)Nc1ccnn1-c1ccccn1
